Bioassay records (PubChem BioAssay)
Most compounds without a hit are left out; they make up all but 3.7% or so of the library.
KCNK9 inh: blocks the human KCNK9 two-pore domain potassium channel; Q9NPC2; HEK293 KCNK9, FluxOR thallium flux fluorescence; stronger effect = lower value; B-score at 10 µM; 310,000 compounds, 1.2% hits;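 active = ratio B-score over 3 SD below the library mean, with starting fluorescence within 5 SD of its mean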;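 note: negative B-score means less thallium flux so channel inhibition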
KCNK3 block: human KCNK3 channel inhibition, primary screen; O14649; CHO-KCNK3 thallium flux, FluxOR fluorescence; stronger effect = lower value; B-score at 10 µM; 340,000 compounds, 0.84% hits; AID 602410;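 active = B-score under library mean minus 4 SD, starting fluorescence ratio at most library mean plus 5 SD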;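 note: more negative B-score means stronger inhibition of thallium flux through KCNK3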
KCNQ1 act: potentiators or activators of human KCNQ1 potassium channel; AID 2648; B-score at 10 µM; P51787; CHO-K1 KCNQ1, thallium flux FluxOR fluorescence; stronger effect = higher value; 310,000 compounds, 0.35% hits;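 active = fluorescence ratio B-score, a plate-corrected score, at least three library SD, with initial intensity B-score within 5 SD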
Target sequence (P51787 whole entry, looked up): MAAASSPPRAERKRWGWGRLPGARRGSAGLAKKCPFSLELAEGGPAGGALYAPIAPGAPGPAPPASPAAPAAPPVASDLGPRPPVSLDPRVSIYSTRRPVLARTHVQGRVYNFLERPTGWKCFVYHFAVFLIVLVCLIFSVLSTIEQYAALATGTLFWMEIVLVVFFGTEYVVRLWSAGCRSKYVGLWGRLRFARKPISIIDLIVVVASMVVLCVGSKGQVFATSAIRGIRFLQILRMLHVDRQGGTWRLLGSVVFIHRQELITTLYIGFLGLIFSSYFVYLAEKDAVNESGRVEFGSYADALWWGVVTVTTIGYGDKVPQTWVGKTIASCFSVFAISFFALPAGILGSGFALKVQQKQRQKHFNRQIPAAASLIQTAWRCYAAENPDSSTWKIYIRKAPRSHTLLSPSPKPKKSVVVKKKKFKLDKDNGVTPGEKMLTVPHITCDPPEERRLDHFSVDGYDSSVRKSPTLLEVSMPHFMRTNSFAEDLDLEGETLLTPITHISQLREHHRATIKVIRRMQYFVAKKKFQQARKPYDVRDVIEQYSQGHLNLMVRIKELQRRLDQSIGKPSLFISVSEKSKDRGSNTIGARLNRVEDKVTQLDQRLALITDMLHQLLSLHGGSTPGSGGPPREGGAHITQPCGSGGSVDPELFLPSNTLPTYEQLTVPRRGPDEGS
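assay system = KCNQ1-transfected CHO-K1 cells | medium = assay buffer with matched DMSO | probe or stimulus = depolarizing K+/Tl+ stimulus, K2SO4 and Tl2SO4 each 12.5 mM in 5x stock | dosing = single dose | incubation = dye 90 min, compound 20 min, room temperature | detection = kinetic FluxOR fluorescence, 10 s baseline plus 110 s post-stimulus | evaluation = ratio B score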
Kir21 block: Kir2.1 (mouse) channel inhibition | P35561 | HEK293-Kir2.1, FluxOR thallium flux fluorescence; stronger effect = lower value | B-score at 10 µM | 310,000 compounds, 0.85% hits | AID 1672;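 active = fluorescence ratio B-score at or below minus 3 SD of library scores, with starting-brightness B-score within 2 SD, cut at about -4.2 in these data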;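 note: channel flux triggered by added potassium and thallium sulfate stimulus; B-score of peak minus minimum fluorescence over baseline after thallium stimulus; more negative B-score means stronger Kir2.1 block with less thallium influx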
KCNQ1 block: blocks the human KCNQ1 potassium channel. P51787. CHO-K1 KCNQ1, FluxOR thallium flux fluorescence; stronger effect = higher value. B-score at 10 µM. 310,000 compounds, 1.3% hits;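 active = compounds whose thallium flux B-score, printed positive for inhibition, exceeds three library SD while starting fluorescence stays within three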;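 note: channel opened by potassium depolarization with thallium stimulus after 20 min compound exposure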
hERG rescue: compounds protecting human hERG from proarrhythmic drug block. 310,000 compounds, 0.51% hits. Q12809. activation (rescue from dofetilide block), less the hit threshold, % at 10 µM. CHO-hERG, FluxOR thallium flux, dofetilide IC70 present;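 active = activation above the mean of controls blocked by dofetilide plus 5 SD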;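 note: thallium influx through hERG after potassium depolarization seen as dye fluorescence rise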
KCNK9 block conf: human KCNK9 inhibitor confirmation; inhibition, % at 10 µM; shares compounds with KCNK9 inh; 4,900 compounds, 43% hits; HEK293 KCNK9 cells, FluxOR thallium flux fluorescence;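 active = thallium signal inhibited by more than 5 SD of the compound-free buffer control wells, on both duplicate plates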
Kir21 sel: selectivity of KCNK9 modulators against mouse Kir2.1; shares compounds with KCNK9 inh; inhibition, % at 10 µM; Kir2.1 cells, FluxOR thallium flux fluorescence; 4,900 compounds, 4% hits;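 active = thallium signal drop more than 5 SD beyond the mean of the no-compound control wells, seen in both duplicate plates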;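 note: signal is fluorescence rise after thallium addition divided by baseline fluorescence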
HEK293 Tl ctr: second check of KCNK9 modulator effects in non-induced HEK293 cells. shares compounds with KCNK9 inh. 4,900 compounds, 40% hits. inhibition, % at 10 µM. FluxOR thallium flux. AID 492997;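 active = thallium signal drop beyond 5 SD of the untreated control mean, on both duplicate plates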
Hits are given with their value; i = inactive; nt = no result given.

SMILES	KCNK9 inh	KCNK3 block	KCNQ1 act	Kir21 block	KCNQ1 block	hERG rescue	KCNK9 block conf	Kir21 sel	HEK293 Tl ctr
CCOC(=O)Cn1cnc2scc(-c3ccc(C)cc3)c2c1=O	i	i	i	i	i	i	i	i	i
CCNC(=S)N(CCc1c(C)[nH]c2ccc(F)cc12)Cc1cccnc1	i	i	i	i	i	i	nt	nt	nt
COC(=O)c1sccc1NC(=O)CC1C(=O)NCCN1C(=O)c1ccc(C)c(C)c1 (stereo unspecified)	i	i	i	i	i	i	nt	nt	nt
FC(F)(F)c1ccccc1CN1CCCC(N2CCN(c3ccccc3)CC2)C1 (stereo unspecified)	i	i	i	i	i	i	i	i	i
N=C1/C(=C/c2cccs2)C(=O)N=C2SN=C(SCc3ccccc3)N12	i	i	i	i	i	i	nt	nt	nt
CNC(=S)N1N=C(c2ccccc2)CC1c1ccc(OC)c(OC)c1 (stereo unspecified)	i	i	i	i	i	i	nt	nt	nt
COc1cc(OC)c(OC)cc1CN1CCCC(C(=O)c2ccccc2SC)C1 (stereo unspecified)	i	i	i	i	i	i	i	i	i
COc1cccc(CN(C)c2nc(-c3cccs3)nc3ccccc23)c1	-9.2	i	i	i	i	i	54%	i	41%
O=C(NCC(=O)N1CCN(Cc2ccccc2)CC1)c1ccc(Br)o1	i	i	i	i	i	i	nt	nt	nt
O=C(Cc1c(F)cccc1Cl)Nc1nc2ccccc2s1	-13	i	i	i	i	i	i	i	50%
CCN(C(=O)C1CCCN(c2nc(-c3ccc(OC)cc3)no2)C1)c1ccccc1F (stereo unspecified)	i	i	i	i	i	i	i	i	i
Cc1ccccc1OCc1csc(N)n1	i	i	i	i	i	i	nt	nt	nt
O=C(NC(=Nc1nc2ccccc2o1)NC(=O)c1ccccc1)c1ccccc1	i	i	i	i	i	i	nt	nt	nt
C=C(C)C1CCC(C)=C1COC(=O)Nc1ccccc1 (stereo unspecified)	i	i	i	i	i	i	i	i	i
COc1ccccc1OCC(=O)NCCSCc1ccc(Cl)cc1	i	i	i	-4.7	i	i	i	i	i
COc1cc(C)ccc1OCCCCOc1ccccc1C(C)=O	i	i	i	i	i	i	i	i	i
COc1ccc(-c2noc(CN3CCN(c4ccccc4F)CC3)n2)cc1OC	i	i	i	i	i	i	i	i	i
O=c1/c(=C\c2cccc(O)c2)sc2nc(-c3ccccc3)c(-c3ccccc3)n12	-10.3	i	i	i	i	i	43.0%	i	28.0%
OC1CCCC1NCc1ccnc2cc(Cl)ccc12 (stereo unspecified)	nt	i	nt	nt	nt	nt	nt	nt	nt
COc1ccc(OC)c(NC(=O)C(C)N2c3cccc4cccc(c34)S2(=O)=O)c1 (stereo unspecified)	i	i	i	i	i	i	nt	nt	nt
O=C(C[C@H]1C(=O)N(Cc2ccccc2)C[C@@H]1Cc1ccccc1)Nc1ccccc1	i	i	i	i	i	i	i	i	i
N#C/C(=N\Nc1cccc(F)c1)C(=N)N1CCCCCC1	i	i	i	i	i	i	nt	nt	nt
COc1ccc(CCN2C(=O)c3cccc4c(C(=O)N5CCCCC5)ccc(c34)C2=O)cc1OC	i	i	i	i	i	i	nt	nt	nt
CC(C)Nc1nc(Oc2cccc(Cl)c2Cl)cc(C(F)(F)F)n1	i	i	i	i	i	i	nt	nt	nt
CCN1C(=O)C(=O)N(CC(=O)Nc2ccccc2OC(F)F)C1=O	nt	i	nt	nt	nt	nt	nt	nt	nt
SMILES	KCNK9 inh	KCNK3 block	KCNQ1 act	Kir21 block	KCNQ1 block	hERG rescue	KCNK9 block conf	Kir21 sel	HEK293 Tl ctr
CCOC(=O)c1c(NC(=O)c2ccco2)sc2c1CCCC2	i	i	i	i	i	i	nt	nt	nt
Nc1nc(-c2ccccc2)c(-c2ccccc2)o1	i	i	i	i	i	i	nt	nt	nt
COC(=O)c1ccccc1NC(=O)CN(C)Cc1ccccc1	-9.9	i	i	i	i	i	39%	i	38%
COC(=O)NNC(=O)c1ccc(C(C)(C)C)cc1	i	i	i	i	i	i	nt	nt	nt
CC(C)CNC(=S)NC(=O)c1ccc(F)cc1	i	i	i	i	i	i	nt	nt	nt
COc1ccc(-c2nc(-c3ccc4c(c3)OCO4)[nH]c2-c2ccc(OC)cc2)cc1	-9.2	i	i	i	i	i	65%	i	i
O=C(Cc1ccc(Br)cc1)Nc1ccccc1Sc1ccccc1	i	i	i	i	i	i	nt	nt	nt
COc1ccc(-c2c[n+](CC(=O)c3ccccc3)c3n2CCCCC3)cc1	i	i	i	i	i	i	nt	nt	nt
COc1ccccc1C(=O)NC(=O)COC(=O)C1CC2CCCC(C1)C2=O (stereo unspecified)	i	i	i	i	i	i	nt	nt	nt
Cc1ccc(S(=O)(=O)Oc2ccc(/C=C3/C(=N)N4C(=NC3=O)SN=C4S(C)(=O)=O)cc2)cc1	i	i	i	i	i	i	nt	nt	nt
C/C(=N\Nc1ccc(Cl)c(C(=O)O)c1)c1ccccn1	i	i	i	i	i	i	nt	nt	nt
CC1CCCCN1c1nc(-c2ccncc2)nc2ccccc12 (stereo unspecified)	i	i	i	i	i	i	nt	nt	nt
Cc1c(N=C2N=C(NC(=O)NC(C)(C)C)c3ccccc32)c(=O)n(-c2ccccc2)n1C	i	i	i	i	i	i	nt	nt	nt
COc1ccc(CCNC(=O)CC2SC(=NCCc3ccccc3)NC2=O)cc1OC (stereo unspecified)	i	i	i	i	i	i	nt	nt	nt
Cc1cc(C)c(-c2csc(NC(=O)C3=COCCO3)n2)c(C)c1	i	i	i	i	i	i	i	i	i
CS(=O)(=O)Nc1cccc(C2=NN(S(=O)(=O)c3ccc(F)cc3)C(c3cccs3)C2)c1 (stereo unspecified)	i	i	i	i	i	i	nt	nt	nt
O=C(Nc1cccc(F)c1)C1CCN(C(=O)c2ccc(Br)cc2)CC1	i	i	i	i	i	i	i	i	i
Cc1nnc(NC(=O)CCSc2ccc(Cl)cc2)s1	i	i	i	i	i	i	nt	nt	nt
CCCCC/C=N/NC(=O)c1[nH]c2ccc([N+](=O)[O-])cc2c1C	i	i	i	i	i	i	nt	nt	nt
CCN1C(=O)C(CC(=O)Nc2ccc(OC)cc2)N(Cc2ccc3c(c2)OCO3)C1=S (stereo unspecified)	i	i	i	i	i	i	nt	nt	nt
Cc1nn(-c2ccccc2)c(N)c1N=Nc1ccccc1	-11	i	i	i	i	i	29%	i	28%
CC(C)Cn1c(N)c(C(=O)COC(=O)c2cc(-c3ccco3)nc3ccccc23)c(=O)n(C)c1=O	i	i	i	i	i	i	nt	nt	nt
